One may read the Ki as the equilibrium dissociation constant of an inhibitor or competing ligand from its target. In general, EC50 refers to the midpoint of the concentration-response curve.

Each structure is given as a SMILES string. Active and inactive are the calls of the source. No cut-off for these calls is given here.

Results on seven compounds are retold here after ChEMBL document CHEMBL2311502, “Discovery of novel and ligand-efficient inhibitors of Plasmodium falciparum and Plasmodium vivax N-myristoyltransferase” (J Med Chem, 2013).

Assay [1] addresses T1, Glycylpeptide N-tetradecanoyltransferase (Plasmodium falciparum (isolate 3D7), UniProt Q8ILW6).
T1 sequence (Q8ILW6 whole entry): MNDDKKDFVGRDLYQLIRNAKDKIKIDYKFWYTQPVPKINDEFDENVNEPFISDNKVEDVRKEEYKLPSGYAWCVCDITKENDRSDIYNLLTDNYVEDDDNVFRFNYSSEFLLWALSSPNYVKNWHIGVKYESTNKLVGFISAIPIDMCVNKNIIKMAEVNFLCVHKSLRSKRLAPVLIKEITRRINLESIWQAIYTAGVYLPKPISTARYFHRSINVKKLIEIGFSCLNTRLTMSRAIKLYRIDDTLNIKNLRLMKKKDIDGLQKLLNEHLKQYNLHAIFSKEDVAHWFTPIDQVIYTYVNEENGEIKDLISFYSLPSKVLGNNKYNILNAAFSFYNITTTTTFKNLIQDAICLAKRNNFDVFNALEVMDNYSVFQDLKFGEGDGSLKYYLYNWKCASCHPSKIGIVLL
As to the kind of experiment: Binding affinity to Plasmodium falciparum NMT using GSNKSKPKDASQRRR-NH2 as substrate after 10 to 20 mins by CPM fluorescence assay. Put shortly:
(§1)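 Ki derived from enzyme IC50 by the Cheng–Prusoff equation, which corrects for the differing Michaelis constants of each NMT. Each IC50 is the mean of two or more determinations.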

Assay [2] has as its system Plasmodium falciparum. As to the kind of experiment: Antiplasmodium activity against Chloroquine-sensitive later trophozoite form of Plasmodium falciparum 3D7 assessed as parasite growth inhibition after 48 hrs by FACS flow cytometric analysis. Type of assay: functional, organism-based. As to conditions: 3D7, 48 h.
Assay [3] concerns the target T2, Glycylpeptide N-tetradecanoyltransferase 1 (Homo sapiens, UniProt P30419).
T2 sequence (P30419 whole entry): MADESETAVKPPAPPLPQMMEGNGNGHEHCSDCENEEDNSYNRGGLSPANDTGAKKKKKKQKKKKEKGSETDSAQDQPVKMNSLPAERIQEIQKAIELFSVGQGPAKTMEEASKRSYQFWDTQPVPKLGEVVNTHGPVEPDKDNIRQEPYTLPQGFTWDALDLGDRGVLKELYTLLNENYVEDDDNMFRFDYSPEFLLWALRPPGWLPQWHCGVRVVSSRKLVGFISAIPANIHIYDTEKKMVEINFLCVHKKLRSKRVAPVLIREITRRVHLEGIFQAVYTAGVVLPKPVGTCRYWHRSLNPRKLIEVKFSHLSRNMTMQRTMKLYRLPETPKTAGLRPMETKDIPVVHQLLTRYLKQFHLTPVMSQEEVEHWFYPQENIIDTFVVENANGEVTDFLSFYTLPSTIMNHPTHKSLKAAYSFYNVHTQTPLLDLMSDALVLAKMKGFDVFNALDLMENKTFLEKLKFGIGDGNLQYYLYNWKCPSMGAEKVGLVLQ
Put plainly: Binding affinity to human NMT1 after 10 to 20 mins by CPM fluorescence assay. In a few lines:
as §1

Assay [4] is described as follows: Binding affinity to recombinant Plasmodium vivax NMT using GSNKSKPKDASQRRR-NH2 as substrate after 10 to 20 mins by CPM fluorescence assay. Put shortly: as §1
The target in assay [5] is Glycylpeptide N-tetradecanoyltransferase 1 (Homo sapiens) (UniProt P30419). Put plainly: Inhibition of human NMT1.

In the case of `O=C(OCc1ccccc1)c1sc2ccccc2c1OC1CCNCC1`, the Ki in assay [1] stood at 3.37 µM; in assay [3] it was 4.41 µM; in assay [4], 2.16 µM. In addition, in assay [2], the EC50 came out at 4.2 µM. In addition, the “inhibition activity call (active/not active)” value in assay [5] is “Active”.

In the case of `O=C(NCc1ccccc1)c1sc2ccccc2c1OC1CCNCC1`, the values for the Ki in assay [1], in assay [3] and in assay [4] were 10.7 µM, 4.76 µM and 1.32 µM, respectively. Also, in assay [2], the EC50 was found to be 8.1 µM. Further, in assay [5], the “inhibition activity call (active/not active)” value is “Active”.

As for `CCOC(=O)c1sc2ccccc2c1OC1CCNCC1`, the Ki in assay [1] is 1.3 µM; in assay [3], greater than 100 µM; in assay [4], 1.32 µM. For the same compound, in assay [2], the EC50 came to 14.6 µM. Further, the “inhibition activity call (active/not active)” value in assay [5] was “inactive”.

Compound `COc1cccc(COC(=O)c2sc3ccccc3c2OC2CCNCC2)c1` came in with a Ki in assay [1] of 0.83 µM. Besides, the EC50 in assay [2] stood at 2 µM. In assay [5], the “inhibition activity call (active/not active)” value is “Active”.

With `COc1cccc(CNC(=O)c2sc3ccccc3c2OC2CCNCC2)c1`, the Ki in assay [1] was greater than 100 µM; in assay [3], greater than 100 µM; in assay [4], 2.7 µM. In addition, the “inhibition activity call (active/not active)” value in assay [5] was “inactive”.

Take `CCOC(=O)c1oc2cccc(OC3CCNCC3)c2c1C`: the values for the Ki in assay [1], in assay [3] and in assay [4] were 13.6 µM, greater than 100 µM and 14.9 µM, respectively. For the same compound, the “inhibition activity call (active/not active)” value in assay [5] was “inactive”.

On to `CCOC(=O)c1oc2ccccc2c1OC1CCNCC1`, for which the Ki is 4.47 µM in assay [1], greater than 100 µM in assay [3] and 1.74 µM in assay [4]. The EC50 in assay [2] turned out to be 61.4 µM. The “inhibition activity call (active/not active)” value in assay [5] is “inactive”.
